In PMC10603355 (Journal for Immunotherapy of Cancer, 2023):

How the values were obtained:
[1] = system: splenocytes of HHDII/DR1 mice (T-cell IFNγ response); test: IFNγ ELISpot on splenocytes of peptide-immunized HLA-A2 transgenic; format: in vivo, mouse; details: for IFNγ response after immunization with wt peptide: HHDII/DR1 mice, tested against wt or Hcit peptides (figure 2B); for Modification specificity of IFNγ response (Hcit versus wt peptide): HHDII/DR1 and HHDII mice immunized with long Hcit peptide (figure 2A); for Effect of CD4 or CD8 blocking antibody on IFNγ response, ex vivo: HHDII/DR1 mice immunized with long Hcit peptide, 20 µg/mL anti-CD4 or anti-CD8 (figure 1C)
Summary of the method: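 HHDII/DR1 or HHDII mice get 25 µg peptide s.c. (stock 1 mg/mL in 20% DMSO/PBS) with 5 µg each CpG ODN 1826 and monophosphoryl lipid A in PBS on days 1, 8 and 15. Spleens taken day 21. 5×10^5 splenocytes/well in quadruplicate are restimulated with peptide for 40 h at 37°C, 5% CO2. IFNγ spots are counted automatically and reported as mean spots/million splenocytes per mouse; n=3 per group.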

[2] = system: HLA-A2 on T2 cells; test: T2 binding assay; format: cell-based, human; details: different peptide concentrations; three independent experiments (figure 3C,D)
Summary of the method: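 T2 cells (2×10^6/mL) are incubated overnight at 37°C with peptide (dilutions prepared at 400, 40 and 4 µg/mL before mixing) and recombinant human β2-microglobulin (prepared at 800 ng/mL). Brefeldin A is added for 1 h before anti-HLA-A2 FITC staining and flow cytometry. Binding is taken as median fluorescence intensity; three independent experiments, two-way ANOVA.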

[3] = system: B16 HHDII melanoma cells; test: In vivo antitumor study, B16 HHDII tumor in HHDII mice; details: aggressive mouse B16 melanoma model, peptide vaccination
Summary of the method: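 HHDII mice receive 5×10^4 B16 HHDII cells s.c. on day 1, then peptide plus CpG/MPLA adjuvant on days 4, 8 and 11. In depletion arms, anti-CD4 (GK1.5) or anti-CD8 (2.43) is given i.p., 500 µg day 4 and 300 µg days 8 and 11. Tumours are checked twice weekly, with euthanasia near 15 mm diameter; n=5–10 per group.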

Substance | IFNγ response after immunization with wt peptide [1] | Modification specificity of IFNγ response (Hcit versus wt peptide) [1] | Effect of CD4 or CD8 blocking antibody on IFNγ response, ex vivo [1] | also measured
Aldo 204–219wt: wild type (native) long aldolase A peptide (YVTEKVLAAVYKALSD; UniProt P04075 204-219, looked up, fragment) | failed to stimulate detectable IFNγ immune responses |  |  | 
LEQQN-Hcit-MLET- Hcit-WSLLQQQ- Hcit-T [Cyk8 112-132Hcit] |  | strong modification specific responses | either anti-CD8 or anti-CD4 antibody significantly reduced the immune response | 
VLAAVY-Hcit-AL [Aldo 209-217Hcit] |  |  |  | HLA-A2 binding affinity of Hcit peptide compared with corresponding wt peptide [2]: higher binding affinity; IFNγ response to short peptide in mice immunized with the long Hcit peptide ([1]; HHDII/DR1 mice immunized with Aldo 204-219Hcit or Cyk8 112-132Hcit (figure 2C)): strong responses; survival [3]: at least 50%
YVTE-Hcit-VLAAVY-Hcit-ALSD [Aldo 204-219Hcit] |  | strong modification specific responses | not affected by either of the blocking antibody | 
Cyk8 112–132wt: wild type (native) long cytokeratin 8 peptide (LEQQNKMLETKWSLLQQQKTA; UniProt P05787 112-132, looked up, fragment) | failed to stimulate detectable IFNγ immune responses |  |  | 
